Reference: ChEMBL document CHEMBL1944548, “Discovery of kinase spectrum selective macrocycle (16E)-14-methyl-20-oxa-5,7,14,26-tetraazatetracyclo[19.3.1.1(2,6).1(8,12)]heptacosa-1(25),2(26),3,5,8(27),9,11,16,21,23-decaene (SB1317/TG02), a potent inhibitor of cyclin dependent kinases (CDKs), Janus kinase 2 (JAK2), and fms-like tyrosine …” (J Med Chem, 2012)

Assays:
[1] = Half life in rat liver microsomes at 5 uM by LC-MS/MS analysis; assay type: ADME, Microsome
How it was run: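 5 μM with mouse, rat, dog or human liver microsomes (~0.87 mg/mL), 50 mM potassium phosphate pH 7.4, NADPH regeneration system, 37 °C.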

[2] = tested on: Ramos; assay: Antitumor activity against human Ramos cells xenografted in po/ip dosed BALB/c nude mouse assessed as tumor growth inhibition; assay type: functional, organism-based
How it was run: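 Female BALB/c nude mice implanted sc in right flank with 7 × 10^6 Ramos cells; dosing began 12 days after inoculation at about 200 mm3, n = 8–10/group. Arms: 75 mg/kg po q.d. 2 days on/5 off in MC/Tween, or 15 mg/kg ip q.d.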

[3] = tested on: HL-60; assay: Antiproliferative activity against human HL60 cells after 48 hrs; assay type: functional, cell-based; details: HL-60, 48 h

CN1C/C=C/CCOc2cccc(c2)-c2ccnc(n2)Nc2cccc(c2)C1 [ZOTIRACICLIB]
half-life at 5 µM [1]: 11 min
growth inhibition (GI) [2]: Dose-dependent effect
IC50 [3]: 59 nM
